Results published in ChEMBL document CHEMBL1126657, “Benzylamine antioxidants: relationship between structure, peroxyl radical scavenging, lipid peroxidation inhibition, and cytoprotection” (1993).
Values after ≈ are worked out from the molar mass of the structure shown. Active and inactive are the calls of the source. The rule behind the calls is not given here.

Columns and labels:
Rattus norvegicus [1] = species: Rattus norvegicus; assay: Percent viability of rat hippocampal neurons exposed to hydrogen peroxide (50 uM) in the presence of the test agent (5 uM); format: functional
In short: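 Primary rat hippocampal neuron cultures were given test agent (5 μM) and exposed for 15 min to H2O2 (50 μM). Survival was scored by vital dye staining 18 h later. n = 3 cultures prepared on different days, mean ± SD.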

Oryctolagus cuniculus = species: Oryctolagus cuniculus; assay: Inhibition of iron-dependent peroxidation of rabbit vesicular membrane lipids (minimum test concentration that gave greater than 50% inhibition).; format: functional
In short: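 Lipids from rabbit brain vesicular membranes were peroxidized in an iron-dependent system. Value is the minimum tested concentration giving ≥50% inhibition (μM), n = 3.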

[2] = percent inhibition of 2,2'-azobis(2-amidinopropane)dihydrochloride induced decay of (R)-phycoerythrin fluorescence emission; format: functional; parameters: concentration or dose not given beside the values; settings: dose or concentration not given here
In short: (§1)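 R-PE (4.5 × 10⁻⁸ M stock) was mixed with test agent (3 μM stock; 1 μM final) in 75 mM phosphate buffer pH 7.0 and equilibrated 5 min at 37 °C. AAPH (12 mM stock, freshly made) was then added. Fluorescence (ex 544, em 590 nm) was read every 5 min for 25 min and normalized to 0 min. Percent inhibition at 15 min = (sample − AAPH)/(control − AAPH) × 100, n = 4.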

[3] = Percent inhibition of 2,2'-azobis(2-amidinopropane)dihydrochloride induced decay of (R)-phycoerythrin fluorescence emission; format: functional; parameters: concentration or dose not given beside the values; settings: dose or concentration not given here; in short: as §1
Rattus norvegicus [4] = assay: Hypotensive effect in anesthetized normotensive rat expressed as effective dose; No effect; format: functional, organism-based
Rattus norvegicus [5] = assay: Hypotensive effect in anesthetized normotensive rat expressed as effective dose; format: functional
Rattus norvegicus [6] = assay: Hypotensive effect in anesthetized normotensive rat expressed as effective dose; Study; format: functional, organism-based
Rattus norvegicus [7] = assay: Hypotensive effect in up to 0.1 mg/kg, slight pressor response (~16-17%) at 1 mg/kg; format: functional, organism-based

MIC (Oryctolagus cuniculus)	Structure (SMILES)	Cell viability (Rattus norvegicus [1])	inhibition [2]	inhibition [3]	ED20 (Rattus norvegicus [4])	ED20 (Rattus norvegicus [5])	ED20 (Rattus norvegicus [6])	ED20 (Rattus norvegicus [7])
30 µM	CCCCCCCOc1c(O)cc(CN(C)C)cc1O.Cl	47%	43.8%	–	–	–	–	–
> 100 µM	CC(C)Oc1cc(CN(C)C)cc(OC(C)C)c1O.Cl	35.8%	–	69.3%	inactive	–	–	–
2.3 µM	CCCCCCCOc1cc(CN2CCN(CCO)CC2)cc(OC)c1O.Cl.Cl	63%	64.4%	–	–	> 1 mg/kg	–	–
> 100 µM	CC(C)Oc1cc(CN2CCN(CCO)CC2)cc(OC(C)C)c1O.Cl.Cl	45.3%	–	71.6%	inactive	–	–	–
2.3 µM	CCCCCOc1cc(CN(C)C)cc(OCCCCC)c1O.Cl	51.2%	–	44.9%	–	–	Study	–
> 100 µM	CNCc1cc(OC)c(O)c(OC)c1.Cl	7.5%	–	75.8%	inactive	–	–	–
30 µM	COc1cc(CN(CC(C)C)CC(C)C)cc(OC)c1O.Cl	28.7%	–	63.7%	inactive	–	–	–
5.3 µM	CCCCCCCCCNCc1cc(OC)c(O)c(OC)c1.Cl	47.1%	52.9%	–	–	–	–	Pressor
10 µM	CCCCCCCNCc1cc(OC(C)C)c(O)c(OC(C)C)c1.Cl	43.5%	–	–	–	> 1 mg/kg	–	–
> 100 µM	COc1cc(CN(C)C)cc(OC)c1O.Cl	5.2%	–	69%	inactive	–	–	–
10 µM	CCC(CC)Oc1cc(CN(C)C)cc(OC(CC)CC)c1O.Cl	15.2%	–	66.8%	–	0.42 mg/kg	–	–
10 µM	CN(C)Cc1cc(OC2CCCC2)c(O)c(OC2CCCC2)c1.Cl	28.9%	–	74.3%	–	–	Study	–
> 100 µM	CCCCCNCc1cc(OC)c(O)c(OC)c1.Cl	29%	–	61.6%	inactive	–	–	–
3 µM (≈ 0.637 µg/mL)	CCCOC(=O)c1cc(O)c(O)c(O)c1 [PROPYL GALLATE]	–	40%	–	–	–	–	–
30 µM	CCCOc1cc(CN(C)C)cc(OCCC)c1O.Cl	31.3%	–	91.8%	–	1 mg/kg	–	–
10 µM	CCCCOc1cc(CN(C)C)cc(OCCCC)c1O.Cl	35.8%	–	73.3%	–	1 mg/kg	–	–
> 100 µM	CCCN(CCC)Cc1cc(OC)c(O)c(OC)c1.Cl	5.4%	–	63.7%	inactive	–	–	–
> 100 µM	CCCCNCc1cc(OC)c(O)c(OC)c1.Cl	17.1%	–	62.4%	inactive	–	–	–

Continued, compound first:

Structure (SMILES)	MIC (Oryctolagus cuniculus)	Cell viability (Rattus norvegicus [1])	inhibition [2]	inhibition [3]	ED20 (Rattus norvegicus [4])	ED20 (Rattus norvegicus [5])	ED20 (Rattus norvegicus [6])	ED20 (Rattus norvegicus [7])
CCCCCNCc1cc(OC(C)C)c(O)c(OC(C)C)c1.Cl	30 µM	42.8%	–	–	–	> 1 mg/kg	–	–
CCCCCCCNCc1cc(OC)c(O)c(OC)c1.Cl	30 µM	48.3%	63.5%	–	–	–	–	–
CCCCCCOc1cc(CN(C)C)cc(OCCCCCC)c1O.Cl	1 µM	73.1%	17.6%	–	–	0.36 mg/kg	–	–
CCN(CC)Cc1cc(OC)c(O)c(OC)c1.Cl	> 100 µM	3.7%	–	66.7%	inactive	–	–	–
CCCCCCNCc1cc(OC)c(O)c(OC)c1.Cl	100 µM	42.6%	–	65.2%	inactive	–	–	–
CCCCCCCOc1cc(CN(C)C)cc(OCCCCCCC)c1O.Cl	1 µM	75.7%	7.2%	–	–	–	–	–
CCCCCN(CCCCC)Cc1cc(OC)c(O)c(OC)c1.Cl	30 µM	35.5%	–	50.6%	–	> 1 mg/kg	–	–
CCCCCCCOc1c(O)cc(CN2CCN(CCO)CC2)cc1O.Cl.Cl	30 µM	50.3%	60.3%	–	–	–	–	–
CCNCc1cc(OC)c(O)c(OC)c1.Cl	> 100 µM	3.1%	–	71.8%	inactive	–	–	–
CCCCCCCCNCc1cc(OC)c(O)c(OC)c1.Cl	10 µM	59.8%	60.9%	–	–	–	–	Pressor
CCCNCc1cc(OC)c(O)c(OC)c1.Cl	> 100 µM	13.3%	–	80.1%	inactive	–	–	–
CCCCCCCOc1cc(CN(C)C)cc(OC)c1O.Cl	2.3 µM	44%	62.5%	–	–	> 1 mg/kg	–	–
CCOc1cc(CN(C)C)cc(OCC)c1O.Cl	100 µM	14.7%	–	71.6%	inactive	–	–	–
CCCCN(CCCC)Cc1cc(OC)c(O)c(OC)c1.Cl	> 100 µM	26.4%	–	66.6%	inactive	–	–	–
